Laboratory results taken from ChEMBL document CHEMBL1144110, “Triterpene saponins and lignans from the roots of Pulsatilla chinensis and their cytotoxic activity against HL-60 cells” (J Nat Prod, 1999).
Converted amounts (≈) assume the structure as drawn.

system: HL-60; experiment: Cytotoxicity against human HL-60 cells after 72 hrs by MTT assay; type: functional, cell-based; settings: HL-60, 72 h
Procedure, shortened: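 HL-60 human promyelocytic leukemia cells grown in RPMI 1640 with 10% FBS, L-glutamine and penicillin/streptomycin. Seeded at 3 × 10^4 cells/mL and preincubated 24 h at 37 °C in 5% CO2. Samples added in EtOH–H2O (1:1) at final 0.0001–50 µg/mL, with vehicle controls, for 72 h. MTT then 4 h, formazan dissolved in DMSO, read at 550 nm. IC50 taken from dose-response curves of samples giving >50% inhibition at 10 µg/mL.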

| SMILES | IC50 [µg/mL] |
| --- | --- |
| COc1cc([C@@H]2c3cc4c(cc3[C@@H](O[C@@H]3O[C@@H]5CO[C@@H](C)O[C@H]5[C@H](O)[C@H]3O)[C@H]3COC(=O)[C@H]23)OCO4)cc(OC)c1O [ETOPOSIDE] | 0.3 (≈ 0.51 µM) |
| COc1cc([C@@H]2c3cc4c(c(O)c3C[C@H]3COC(=O)[C@@H]32)OCO4)cc(OC)c1OC [BETA-PELTATIN A] | 0.0052 (≈ 0.0125 µM) |
| COc1cc([C@@H]2OC[C@@H]3[C@H]2CO[C@H]3c2ccc(O)c(OC)c2)ccc1O [(+)-PINORESINOL] | > 10 |
| C[C@@H]1O[C@@H](O[C@H]2[C@H](O[C@H]3CC[C@]4(C)[C@H]5CC=C6[C@@H]7CC(C)(C)CC[C@]7(C(=O)O)CC[C@@]6(C)[C@]5(C)CC[C@H]4C3(C)C)OC[C@H](O[C@@H]3O[C@H](CO)[C@@H](O)[C@H](O)[C@H]3O)[C@@H]2O)[C@H](O)[C@H](O)[C@H]1O [HEDERACOLCHISIDE A1] | 2.3 (≈ 2.56 µM) |
| C[C@@H]1O[C@@H](O[C@H]2[C@H](O[C@H]3CC[C@]4(C)[C@H]5CC=C6[C@@H]7CC(C)(C)CC[C@]7(C(=O)O)CC[C@@]6(C)[C@]5(C)CC[C@H]4C3(C)C)OC[C@H](O[C@@H]3O[C@H](CO)[C@@H](O)[C@H](O)[C@H]3O)[C@@H]2O)[C@H](O)[C@H](O[C@@H]2O[C@H](CO)[C@@H](O[C@@H]3O[C@H](CO)[C@@H](O)[C@H](O)[C@H]3O)[C@H](O)[C@H]2O)[C@H]1O | 2.7 (≈ 2.21 µM) |
| COC(=O)[C@]12CCC(C)(C)C[C@H]1C1=CC[C@@H]3[C@@]4(C)CC[C@H](O[C@@H]5OC[C@H](O)[C@H](O)[C@H]5O[C@@H]5O[C@@H](C)[C@H](O)[C@@H](O[C@@H]6O[C@H](CO)[C@@H](O)[C@H](O)[C@H]6O)[C@H]5O)[C@@](C)(CO)[C@@H]4CC[C@@]3(C)[C@]1(C)CC2 | 8 (≈ 8.63 µM) |
| CC1(C)CC[C@]2(C(=O)O)CC[C@]3(C)C(=CC[C@@H]4[C@@]5(C)CC[C@H](O)C(C)(C)[C@@H]5CC[C@]43C)[C@@H]2C1 [OLEANOLIC_ACID] | > 50 |
| C[C@@H]1O[C@@H](O[C@H]2[C@H](O[C@H]3CC[C@]4(C)[C@H]5CC=C6[C@@H]7CC(C)(C)CC[C@]7(C(=O)O)CC[C@@]6(C)[C@]5(C)CC[C@H]4C3(C)C)OC[C@H](O)[C@@H]2O)[C@H](O)[C@H](O)[C@H]1O | 4.4 (≈ 5.99 µM) |
| COC(=O)[C@]12CCC(C)(C)C[C@H]1C1=CC[C@@H]3[C@@]4(C)CC[C@H](O[C@@H]5OC[C@H](O)[C@H](O)[C@H]5O[C@@H]5O[C@@H](C)[C@H](O)[C@@H](O[C@@H]6O[C@H](CO)[C@@H](O[C@@H]7O[C@H](CO)[C@@H](O)[C@H](O)[C@H]7O)[C@H](O)[C@H]6O)[C@H]5O)C(C)(C)[C@@H]4CC[C@@]3(C)[C@]1(C)CC2 | 7.8 (≈ 7.27 µM) |
| CC1(C)CC[C@]2(C(=O)O)CC[C@]3(C)C(=CC[C@@H]4[C@@]5(C)CC[C@H](O[C@@H]6OC[C@H](O[C@@H]7O[C@H](CO)[C@@H](O)[C@H](O)[C@H]7O)[C@H](O)[C@H]6O)[C@@](C)(CO)[C@@H]5CC[C@]43C)[C@@H]2C1 | > 10 |
| C[C@@H]1O[C@@H](O[C@H]2[C@H](O[C@H]3CC[C@@]4(C)[C@@H](CC[C@]5(C)[C@@H]4CC=C4[C@@H]6CC(C)(C)CC[C@]6(C(=O)O)CC[C@]45C)[C@]3(C)CO)OC[C@H](O[C@@H]3O[C@H](CO)[C@@H](O)[C@H](O)[C@H]3O)[C@@H]2O)[C@H](O)[C@H](O)[C@H]1O [HEDERACOLCHISIDE A] | 3.8 (≈ 4.16 µM) |
| C[C@@H]1O[C@@H](O[C@H]2[C@H](O[C@H]3CC[C@]4(C)[C@H]5CC=C6[C@@H]7CC(C)(C)CC[C@]7(C(=O)O)CC[C@@]6(C)[C@]5(C)CC[C@H]4C3(C)C)OC[C@H](O)[C@@H]2O)[C@H](O)[C@H](O[C@@H]2O[C@H](CO)[C@@H](O[C@@H]3O[C@H](CO)[C@@H](O)[C@H](O)[C@H]3O)[C@H](O)[C@H]2O)[C@H]1O | 2.6 (≈ 2.45 µM) |
| C[C@@H]1O[C@@H](O[C@H]2[C@H](O[C@H]3CC[C@@]4(C)[C@@H](CC[C@]5(C)[C@@H]4CC=C4[C@@H]6CC(C)(C)CC[C@]6(C(=O)O)CC[C@]45C)[C@]3(C)CO)OC[C@H](O)[C@@H]2O)[C@H](O)[C@H](O)[C@H]1O [ALPHA-HEDERIN] | 7.1 (≈ 9.45 µM) |
| C[C@@H]1O[C@@H](O[C@H]2[C@H](O[C@H]3CC[C@]4(C)[C@H]5CC=C6[C@@H]7CC(C)(C)CC[C@]7(C(=O)O)CC[C@@]6(C)[C@]5(C)CC[C@H]4C3(C)C)OC[C@H](O)[C@@H]2O)[C@H](O)[C@H](O[C@@H]2O[C@H](CO)[C@@H](O)[C@H](O)[C@H]2O)[C@H]1O | 3.6 (≈ 4.01 µM) |
| C[C@@H]1O[C@@H](O[C@H]2[C@H](O[C@H]3CC[C@@]4(C)[C@@H](CC[C@]5(C)[C@@H]4CC=C4[C@@H]6CC(C)(C)CC[C@]6(C(=O)O)CC[C@]45C)[C@]3(C)CO)OC[C@H](O)[C@@H]2O)[C@H](O)[C@H](O[C@@H]2O[C@H](CO)[C@@H](O)[C@H](O)[C@H]2O)[C@H]1O | 7.8 (≈ 8.54 µM) |
